Experimental data as given in ChEMBL document CHEMBL3396998, “Synthesis and antitubercular evaluation of 4-carbonyl piperazine substituted 1,3-benzothiazin-4-one derivatives” (Bioorg Med Chem Lett, 2015).
Values after ≈ are worked out from the molar mass of the structure shown.

How the values were obtained:
[1] = Aqueous solubility of the compound by HPLC method; type: physicochemical; conditions: water
[2] = test system: Mycobacterium tuberculosis; assay: Antitubercular activity against Mycobacterium tuberculosis H37Ra ATCC 25177 by MABA method; type: functional
[3] = Cytotoxicity against African green monkey Vero cells after 72 hrs by MTT assay; type: cell-based; conditions: chlorocebus sabaeus
In short: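 Vero cells were exposed to each compound over a broad concentration range. Viability was read by MTT, and cytotoxicity was reported as IC50.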

[4] = Ratio of aqueous solubility of PBTZ169 to aqueous solubility of the compound by HPLC method; type: physicochemical; conditions: buffer
[5] = Ratio of aqueous solubility of BTZ038 to aqueous solubility of the compound by HPLC method; type: physicochemical; conditions: buffer

SMILES	solubility [1]	MIC90 [2]	CC50 at 72 h [3]	Ratio [4]	Ratio [5]
O=C(c1ccc([N+](=O)[O-])cc1)N1CCN(c2nc(=O)c3cc(C(F)(F)F)cc([N+](=O)[O-])c3s2)CC1	1.67 µg/mL (≈ 3.28 µM)	0.063 µM (≈ 0.0321 µg/mL)	> 125 µM		
O=C(c1ccccc1F)N1CCN(c2nc(=O)c3cc(C(F)(F)F)cc([N+](=O)[O-])c3s2)CC1	3.1 µg/mL (≈ 6.43 µM)	0.008 µM (≈ 0.00386 µg/mL)	> 125 µM		
O=C(c1ccccc1Cl)N1CCN(c2nc(=O)c3cc(C(F)(F)F)cc([N+](=O)[O-])c3s2)CC1	8.18 µg/mL (≈ 16.4 µM)	0.016 µM (≈ 0.00798 µg/mL)	> 125 µM		
O=C(C1CCCC1)N1CCN(c2nc(=O)c3cc(C(F)(F)F)cc([N+](=O)[O-])c3s2)CC1	5.34 µg/mL (≈ 11.7 µM)	0.016 µM (≈ 0.0073 µg/mL)	120 µM		
CCC(=O)N1CCN(c2nc(=O)c3cc(C(F)(F)F)cc([N+](=O)[O-])c3s2)CC1	3.29 µg/mL (≈ 7.9 µM)	0.016 µM (≈ 0.00666 µg/mL)	> 125 µM		
CCCCC(=O)N1CCN(c2nc(=O)c3cc(C(F)(F)F)cc([N+](=O)[O-])c3s2)CC1	42.5 µg/mL (≈ 95.6 µM)	0.031 µM (≈ 0.0138 µg/mL)	> 125 µM		
COc1ccc(CC(=O)N2CCN(c3nc(=O)c4cc(C(F)(F)F)cc([N+](=O)[O-])c4s3)CC2)cc1	2.72 µg/mL (≈ 5.35 µM)	0.13 µM (≈ 0.0661 µg/mL)	> 125 µM		
COc1ccccc1C(=O)N1CCN(c2nc(=O)c3cc(C(F)(F)F)cc([N+](=O)[O-])c3s2)CC1	13.6 µg/mL (≈ 27.4 µM)	0.063 µM (≈ 0.0312 µg/mL)	> 125 µM		
O=C(CC1CCCCC1)N1CCN(c2nc(=O)c3cc(C(F)(F)F)cc([N+](=O)[O-])c3s2)CC1	0.12 µg/mL (≈ 0.248 µM)	0.016 µM (≈ 0.00775 µg/mL)	> 125 µM		
O=C(c1cccc(F)c1)N1CCN(c2nc(=O)c3cc(C(F)(F)F)cc([N+](=O)[O-])c3s2)CC1	0.2 µg/mL (≈ 0.415 µM)	0.016 µM (≈ 0.00772 µg/mL)	> 125 µM		
CC(C)(C)c1ccc(C(=O)N2CCN(c3nc(=O)c4cc(C(F)(F)F)cc([N+](=O)[O-])c4s3)CC2)cc1	1.25 µg/mL (≈ 2.4 µM)	0.016 µM (≈ 0.00833 µg/mL)	> 125 µM		
O=C(C1CCCCC1)N1CCN(c2nc(=O)c3cc(C(F)(F)F)cc([N+](=O)[O-])c3s2)CC1	3.24 µg/mL (≈ 6.89 µM)	0.031 µM (≈ 0.0146 µg/mL)	88.7 µM		
O=C(c1ccc(F)cc1)N1CCN(c2nc(=O)c3cc(C(F)(F)F)cc([N+](=O)[O-])c3s2)CC1	1.69 µg/mL (≈ 3.5 µM)	0.031 µM (≈ 0.015 µg/mL)	> 125 µM		
CSCC(=O)N1CCN(c2nc(=O)c3cc(C(F)(F)F)cc([N+](=O)[O-])c3s2)CC1	15.2 µg/mL (≈ 33.8 µM)	0.13 µM (≈ 0.0583 µg/mL)	> 125 µM		
O=C(c1ccc(C(F)(F)F)cc1)N1CCN(c2nc(=O)c3cc(C(F)(F)F)cc([N+](=O)[O-])c3s2)CC1	7.53 µg/mL (≈ 14.1 µM)	0.031 µM (≈ 0.0165 µg/mL)	> 125 µM		
CCc1ccc(C(=O)N2CCN(c3nc(=O)c4cc(C(F)(F)F)cc([N+](=O)[O-])c4s3)CC2)cc1	< 0.1 µg/mL	0.031 µM (≈ 0.0153 µg/mL)	> 125 µM		

SMILES	solubility [1]	MIC90 [2]	CC50 at 72 h [3]	Ratio [4]	Ratio [5]
O=C(c1ccccc1[N+](=O)[O-])N1CCN(c2nc(=O)c3cc(C(F)(F)F)cc([N+](=O)[O-])c3s2)CC1	2.15 µg/mL (≈ 4.22 µM)	0.13 µM (≈ 0.0662 µg/mL)	> 125 µM		
COc1cccc(C(=O)N2CCN(c3nc(=O)c4cc(C(F)(F)F)cc([N+](=O)[O-])c4s3)CC2)c1	0.91 µg/mL (≈ 1.84 µM)	0.031 µM (≈ 0.0153 µg/mL)	> 125 µM		
CC(C)(C)C1CCC(C(=O)N2CCN(c3nc(=O)c4cc(C(F)(F)F)cc([N+](=O)[O-])c4s3)CC2)CC1 (stereo not drawn)	< 0.1 µg/mL	0.004 µM (≈ 0.00211 µg/mL)	> 125 µM		
O=C(C1CC1)N1CCN(c2nc(=O)c3cc(C(F)(F)F)cc([N+](=O)[O-])c3s2)CC1	52.9 µg/mL (≈ 123 µM)	0.13 µM (≈ 0.0557 µg/mL)	> 125 µM		
CC1COC2(CCN(c3nc(=O)c4cc(C(F)(F)F)cc([N+](=O)[O-])c4s3)CC2)O1 (racemic)	0.94 µg/mL (≈ 2.18 µM)	0.004 µM (≈ 0.00173 µg/mL)	> 125 µM		
CC(=O)N1CCN(c2nc(=O)c3cc(C(F)(F)F)cc([N+](=O)[O-])c3s2)CC1	83.9 µg/mL (≈ 208 µM)	> 0.13 µM	> 125 µM		
O=C(C1CCC1)N1CCN(c2nc(=O)c3cc(C(F)(F)F)cc([N+](=O)[O-])c3s2)CC1	39.3 µg/mL (≈ 88.8 µM)	0.031 µM (≈ 0.0137 µg/mL)	> 125 µM		
Cc1ccc(C(=O)N2CCN(c3nc(=O)c4cc(C(F)(F)F)cc([N+](=O)[O-])c4s3)CC2)cc1	6.7 µg/mL (≈ 14 µM)	0.031 µM (≈ 0.0148 µg/mL)	> 125 µM		
CCCC(=O)N1CCN(c2nc(=O)c3cc(C(F)(F)F)cc([N+](=O)[O-])c3s2)CC1	2.46 µg/mL (≈ 5.72 µM)	0.13 µM (≈ 0.056 µg/mL)	> 125 µM		
O=C(N1CCN(c2nc(=O)c3cc(C(F)(F)F)cc([N+](=O)[O-])c3s2)CC1)C12CC3CC(CC(C3)C1)C2	2.95 µg/mL (≈ 5.65 µM)	0.031 µM (≈ 0.0162 µg/mL)	> 125 µM		
O=c1nc(N2CCN(CC3CCCCC3)CC2)sc2c([N+](=O)[O-])cc(C(F)(F)F)cc12 [MACOZINONE]	9.07 µg/mL (≈ 19.9 µM)	< 0.004 µM	> 125 µM		
CC(C)(C)C(=O)N1CCN(c2nc(=O)c3cc(C(F)(F)F)cc([N+](=O)[O-])c3s2)CC1	5.87 µg/mL (≈ 13.2 µM)	0.031 µM (≈ 0.0138 µg/mL)	> 125 µM		
CC(C)CC(=O)N1CCN(c2nc(=O)c3cc(C(F)(F)F)cc([N+](=O)[O-])c3s2)CC1	66.3 µg/mL (≈ 149 µM)	0.031 µM (≈ 0.0138 µg/mL)	> 125 µM		
CCC(C)C(=O)N1CCN(c2nc(=O)c3cc(C(F)(F)F)cc([N+](=O)[O-])c3s2)CC1 (stereo not drawn)	104 µg/mL (≈ 234 µM)	0.008 µM (≈ 0.00356 µg/mL)	> 125 µM	10	100
COc1ccc(C(=O)N2CCN(c3nc(=O)c4cc(C(F)(F)F)cc([N+](=O)[O-])c4s3)CC2)cc1	0.22 µg/mL (≈ 0.445 µM)	0.13 µM (≈ 0.0643 µg/mL)	> 125 µM		
O=C(c1ccc(Cl)cc1)N1CCN(c2nc(=O)c3cc(C(F)(F)F)cc([N+](=O)[O-])c3s2)CC1	5.19 µg/mL (≈ 10.4 µM)	0.016 µM (≈ 0.00798 µg/mL)	> 125 µM		
